ChEMBL document CHEMBL4014347, “Targeting Mycolic Acid Transport by Indole-2-carboxamides for the Treatment of Mycobacterium abscessus Infections” (J Med Chem, 2017)
In brackets after ≈: the same amount, converted by molar mass. Activity calls are given as the source filed them. The calls are words filed in the database; no cut-off is given here.

What was measured:
CYP2C19 = CYP2C19 (Homo sapiens, UniProt P33261); experiment: Inhibition of CYP2C19 in human liver microsomes preincubated for 5 mins followed by NADPH addition at 10 uM measured after 40 mins by LC-MS/MS analysis relative to control; format: ADME
[1] = tested on: Mycobacteroides abscessus; experiment: Antibacterial activity against CF patient derived Mycobacterium abscessus subsp. massiliense isolate 120 smooth variant after 3 to 5 days by two fold serial dilution method; format: functional
Procedure, shortened: (§1)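 Broth microdilution in cation-adjusted Mueller−Hinton broth per CLSI; inoculum 5 × 10^6 CFU/mL of exponential-phase bacteria; two-fold serial dilutions, solvent-only wells as control; 30 °C for 3−5 days; MIC read visually and confirmed by absorbance at 560 nm; triplicate on three independent occasions.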

Liver [2] = experiment: Intrinsic clearance in rat liver microsomes at 0.5 uM in presence of NADPH by LC-MS/MS analysis; format: ADME, microsome
Procedure, shortened: (§2)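 Compound (0.5 μM) incubated with mouse or rat liver microsomes plus NADPH regenerating system; aliquots every 3 min over 30 min analysed for parent by LC-MS/MS; monoexponential decay rate normalized to microsomal protein, expressed as mL/min/g liver.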

[3] = tested on: Mycobacteroides abscessus; experiment: Antibacterial activity against Mycobacterium abscessus CIP104536 smooth variant assessed as reduction in viable colony forming unit at […] after 4 days by time-kill assay; format: functional
Liver [4] = experiment: Intrinsic clearance in mouse liver microsomes at 0.5 uM in presence of NADPH by LC-MS/MS analysis; format: ADME, microsome; procedure, shortened: as §2
[5] = tested on: Mycobacteroides abscessus; experiment: Antibacterial activity against non CF patient derived Mycobacterium abscessus subsp. abscessus isolate 3022 rough variant after 3 to 5 days by two fold serial dilution method; format: functional; procedure, shortened: as §1
[6] = tested on: Mycobacteroides abscessus; experiment: Antibacterial activity against non CF patient derived Mycobacterium abscessus subsp. abscessus isolate CIP104536 smooth variant after 3 to 5 days by two fold serial dilution method; format: functional; procedure, shortened: as §1
CYP1A2 = molecular target: T1, CYP1A2 (Homo sapiens, UniProt P05177); experiment: Inhibition of CYP1A2 in human liver microsomes preincubated for 5 mins followed by NADPH addition at 10 uM measured after 10 mins by LC-MS/MS analysis relative to control; format: ADME
T1 sequence (P05177 whole entry): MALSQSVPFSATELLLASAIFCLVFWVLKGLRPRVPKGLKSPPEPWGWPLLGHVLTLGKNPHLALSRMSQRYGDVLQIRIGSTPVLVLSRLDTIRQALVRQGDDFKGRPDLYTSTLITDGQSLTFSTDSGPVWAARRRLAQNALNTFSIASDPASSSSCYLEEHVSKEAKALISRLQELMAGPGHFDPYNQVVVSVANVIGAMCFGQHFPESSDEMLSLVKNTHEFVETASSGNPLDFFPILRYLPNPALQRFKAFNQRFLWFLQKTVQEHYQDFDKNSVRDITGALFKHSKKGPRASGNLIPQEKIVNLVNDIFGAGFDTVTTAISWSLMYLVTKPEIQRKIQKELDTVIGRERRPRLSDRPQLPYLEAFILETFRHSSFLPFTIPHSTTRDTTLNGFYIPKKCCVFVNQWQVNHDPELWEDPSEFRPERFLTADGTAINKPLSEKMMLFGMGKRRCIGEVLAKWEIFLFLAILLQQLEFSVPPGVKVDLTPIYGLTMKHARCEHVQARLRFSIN

[7] = Protein binding in rat plasma at 5 uM after 10 mins by LC-MS/MS analysis; format: ADME, cell-free; conditions: read-out: PPB (converted)
Procedure, shortened: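 Ultracentrifugation method: 5 μM compound in mouse or rat plasma (from DMSO stock), 10 min at 37 °C; total concentration from incubated plasma, unbound from middle-layer supernatant after 200000g for 4.5 h; niflumic acid internal standard, acetonitrile, filtered, LC-MS/MS.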

Salmonella typhimurium [8] = experiment: Mutagenicity in Salmonella typhimurium TA98 in presence of rat liver S9 fraction assessed as increase in revertant colonies at 0.24 to 500 ug/well after 72 hrs by Ames test relative to control; format: toxicity; conditions: salmonella enterica subsp. enterica serovar typhimurium, s9, 72 h
Procedure, shortened: (§3)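 Reverse mutation at histidine locus in S. typhimurium TA98 (frameshift) and TA100 (base-pair substitution), with and without S9; 0.24−500 μg/well; 37 ± 2 °C for 72 h, triplicates; DMSO vehicle; sodium azide, 2-nitrofluorene, 2-aminoanthracene positive controls; positive if revertants rise ≥2-fold over negative control dose-dependently.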

[9] = tested on: Mycobacteroides abscessus; experiment: Antibacterial activity against CF patient derived Mycobacterium abscessus subsp. massiliense isolate 185 smooth variant after 3 to 5 days by two fold serial dilution method; format: functional; procedure, shortened: as §1
[10] = tested on: Mycobacteroides abscessus; experiment: Inhibition of MmpL3 in Mycobacterium abscessus CIP104536 smooth variant assessed as reduction in arabinogalactan mycolation preincubated for 1 hr followed by [14C]acetic acid addition measured after 2 hrs by TLC based autoradiography analysis
Procedure, shortened: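 Exponential cultures in 7H9 with OADC exposed to increasing drug concentrations for 1 h at 37 °C with agitation, then labelled with 1 μCi/mL [14C]acetate (56 mCi/mmol) for 2 h; apolar lipids (TMM, TDM) run on TLC in chloroform/methanol/water 40:8:1; MAME and arabinogalactan-bound mycolates in petroleum ether/acetone 95:5; autoradiography.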

Salmonella typhimurium [11] = experiment: Mutagenicity in Salmonella typhimurium TA100 assessed as increase in revertant colonies at 0.24 to 500 ug/well after 72 hrs by Ames test relative to control; format: toxicity; conditions: salmonella enterica subsp. enterica serovar typhimurium; procedure, shortened: as §3
[12] = Antibacterial activity against Mycobacterium abscessus subsp. bolletii isolate CIP108541 smooth variant after 3 to 5 days by two fold serial dilution method; format: functional; conditions: Mycobacteroides abscessus; procedure, shortened: as §1
[13] = tested on: Mycobacteroides abscessus; experiment: Antibacterial activity against CF patient derived Mycobacterium abscessus subsp. massiliense isolate 212 smooth variant after 3 to 5 days by two fold serial dilution method; format: functional; procedure, shortened: as §1
[14] = Antibacterial activity against non CF patient derived Mycobacterium abscessus subsp. bolletii isolate 19 rough variant after 3 to 5 days by two fold serial dilution method; format: functional; conditions: Mycobacteroides abscessus; procedure, shortened: as §1
[15] = tested on: Mycobacteroides abscessus; experiment: Antibacterial activity against CF patient derived Mycobacterium abscessus subsp. massiliense isolate 100 smooth variant after 3 to 5 days by two fold serial dilution method; format: functional; procedure, shortened: as §1
Cytochrome P450 1A2 = molecular target: T2, Cytochrome P450 1A2 (Homo sapiens, UniProt P05177); experiment: Inhibition of CYP1A2 in human liver microsomes preincubated for 5 mins followed by NADPH addition measured after 10 mins by LC-MS/MS analysis; format: ADME
T2 sequence (P05177 whole entry): T1 sequence (P05177 whole entry)

[16] = tested on: Mycobacteroides abscessus; experiment: Antibacterial activity against CF patient derived Mycobacterium abscessus subsp. massiliense isolate 107 smooth variant after 3 to 5 days by two fold serial dilution method; format: functional; procedure, shortened: as §1
[17] = tested on: Mycobacteroides abscessus; experiment: Antibacterial activity against CF patient derived Mycobacterium abscessus subsp. abscessus isolate 2069 smooth variant after 3 to 5 days by two fold serial dilution method; format: functional; procedure, shortened: as §1
CYP2C9 = CYP2C9 (Homo sapiens, UniProt P11712); experiment: Inhibition of CYP2C9 in human liver microsomes preincubated for 5 mins followed by NADPH addition at 10 uM measured after 10 mins by LC-MS/MS analysis relative to control; format: ADME
Sequence of CYP2C9 (P11712 whole entry): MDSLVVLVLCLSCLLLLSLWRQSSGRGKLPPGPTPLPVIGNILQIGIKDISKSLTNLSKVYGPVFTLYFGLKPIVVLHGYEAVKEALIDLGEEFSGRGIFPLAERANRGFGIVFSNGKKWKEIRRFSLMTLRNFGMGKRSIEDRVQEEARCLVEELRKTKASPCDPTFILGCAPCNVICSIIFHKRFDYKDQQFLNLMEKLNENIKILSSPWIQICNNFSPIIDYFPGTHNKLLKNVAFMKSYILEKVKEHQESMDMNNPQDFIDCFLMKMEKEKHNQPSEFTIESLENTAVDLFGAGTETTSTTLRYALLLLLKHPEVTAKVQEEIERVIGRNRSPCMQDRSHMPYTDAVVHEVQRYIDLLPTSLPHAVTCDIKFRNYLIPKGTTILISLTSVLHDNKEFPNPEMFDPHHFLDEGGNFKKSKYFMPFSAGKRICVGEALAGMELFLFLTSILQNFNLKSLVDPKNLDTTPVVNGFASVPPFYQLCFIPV

Sequence of CYP2C19 (P33261 whole entry): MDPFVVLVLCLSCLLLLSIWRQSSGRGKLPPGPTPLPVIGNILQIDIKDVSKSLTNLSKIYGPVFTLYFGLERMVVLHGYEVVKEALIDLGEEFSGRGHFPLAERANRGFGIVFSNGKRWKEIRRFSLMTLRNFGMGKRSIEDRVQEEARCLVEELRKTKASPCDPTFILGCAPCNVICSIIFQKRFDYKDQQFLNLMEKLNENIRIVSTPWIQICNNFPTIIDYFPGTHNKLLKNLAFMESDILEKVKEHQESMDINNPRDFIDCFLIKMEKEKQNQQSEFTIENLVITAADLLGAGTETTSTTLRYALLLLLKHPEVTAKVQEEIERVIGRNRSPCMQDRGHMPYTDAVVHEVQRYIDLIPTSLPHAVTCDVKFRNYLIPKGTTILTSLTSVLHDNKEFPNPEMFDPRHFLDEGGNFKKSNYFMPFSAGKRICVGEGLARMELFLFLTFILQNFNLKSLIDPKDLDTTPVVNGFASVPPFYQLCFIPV

O=C(NC1CCCCCC1)c1cc2c(Cl)cc(Cl)cc2[nH]1
inhibition at 40 min, 10 µM (CYP2C19): 4% | MIC [1]: 0.125 µg/mL (≈ 0.384 µM) | CLH (Liver [2]): 6.3 mL/min/g | Activity [3]: Active | CLH (Liver [4]): 4.8 mL/min/g | MIC [5]: 0.125 µg/mL (≈ 0.384 µM) | MIC [6]: 0.125 µg/mL (≈ 0.384 µM) | inhibition at 10 min, 10 µM (CYP1A2): 19% | fraction unbound at 10 min, 5 µM [7]: 0.008 | fold change (FC) (Salmonella typhimurium [8]): < 2 | MIC [9]: 0.125 µg/mL (≈ 0.384 µM) | inhibition [10]: Dose-dependent effect | fold change (FC) (Salmonella typhimurium [11]): < 2 | MIC [12]: 0.125 µg/mL (≈ 0.384 µM) | MIC [13]: 0.125 µg/mL (≈ 0.384 µM) | MIC [14]: 0.125 µg/mL (≈ 0.384 µM) | MIC [15]: 0.125 µg/mL (≈ 0.384 µM) | IC50 (Cytochrome P450 1A2): ≤ 20 µM | MIC [16]: 0.25 µg/mL (≈ 0.769 µM) | MIC [17]: 0.125 µg/mL (≈ 0.384 µM) | inhibition at 10 min, 10 µM (CYP2C9): 6%
